Data set [1] relates to Trichomonas vaginalis. Put plainly: Anti-trichomonas activity against MTZ-resistant Trichomonas vaginalis incubated for 3 to 48 hrs by trypan blue exclusion assay. It counts as functional. In short, it runs like this: (§1)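 Trichomonas vaginalis trophozoites (5 × 10^4/L as printed) in TYM medium; DMSO stocks (100.0 mg/mL) serially diluted in TYM to 0.1 mg/mL, DMSO/TYM vehicle controls. Anaerobic incubation at 37 °C; viability checked 3–48 h by microscopy (200×) with trypan blue exclusion. MIC = lowest concentration killing all cells within 48 h.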

For the next data set, the system named is Candida parapsilosis. Put plainly: Antifungal activity against Candida parapsilosis ATCC 22019 incubated for 48 hrs by broth micro-dilution method. As to conditions: Lodderomyces parapsilosis, ATCC 22019, 48 h. In kind it is functional. In short, it runs like this:
(§2)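 Broth microdilution per NCCLS guidelines in RPMI 1640 buffered with MOPS; starting inoculum 1–5 × 10^3 CFU/mL; plates incubated at 35 °C, MIC read after 48 h.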
In general terms: Dilution methods test growth across graded concentrations, often in twofold steps.

The nature of data set [2]: Tmax in New-Zealand rabbit at 33 mg/kg dosed through vaginal administration by LC-MS/MS method. It counts as ADME, organism-based, Oryctolagus cuniculus. The settings on record: in vivo. The procedure, abridged: (§3)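 Female New Zealand rabbits received a single vaginal dose of 33 mg/kg. Drug in plasma was quantified by LC-MS/MS on a C18 column with phenacetin as internal standard. For each plasma sample (50 µL), 200 µL of internal-standard solution (200 ng/mL phenacetin in acetonitrile) was added. Samples were mixed, centrifuged at 13,000 rpm for 20 min, and the supernatant injected. The method was validated to FDA bioanalytical criteria.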

Data set [3] has as its system Trichomonas vaginalis. Put plainly: Anti-trichomonas activity against MTZ-susceptible Trichomonas vaginalis incubated for 3 to 48 hrs by trypan blue exclusion assay. It counts as functional. The procedure, abridged:
as §1

A short description of data set [4]: AUC (0 to infinity) in New-Zealand rabbit at 33 mg/kg dosed through vaginal administration by LC-MS/MS method. In kind it is ADME, organism-based, Oryctolagus cuniculus. Set-up: dose 33 mg/kg, time infinity. The settings on record: in vivo. The procedure, abridged:
as §3

The next data set relates to Cryptococcus neoformans. Put plainly: Antifungal activity against Cryptococcus neoformans incubated for 48 hrs by broth micro-dilution method. It counts as functional. The procedure, abridged: as §2
Data set [5] can be described thus: Stability in simulated vaginal fluid at pH 4.2 at 200 ng/ml by LC-MS/MS method. As to conditions: buffer.
The test system of data set [6] is Trichomonas vaginalis. Put plainly: Resistance index, ratio of MIC for MTZ-resistant Trichomonas vaginalis to MIC for MTZ-susceptible Trichomonas vaginalis. In kind it is functional.
Data set [7] relates to Oryctolagus cuniculus. Kind of data set: Drug level in plasma of New-Zealand rabbit at 33 mg/kg dosed through vaginal administration by LC-MS/MS method. It counts as ADME, organism-based. The settings on record: in vivo, other. In short, it runs like this:
as §3

Data set [8] in a line: Effect on Lactobacillus jensenii ATCC 25258 62G assessed as effect on microbial proliferation at 200 ug/ml incubated for 24 hrs. The procedure, abridged: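 L. jensenii ATCC 25258 (strain 62G) in 6% Rogosa SL broth with 0.132% acetic acid; serial compound dilutions or vehicle in triplicate, ~1000 CFU per well, 24 h at 37 °C, humidified 5% CO2; growth read as OD610, expressed relative to control = 100.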

The nature of data set [9]: Cmax in New-Zealand rabbit at 33 mg/kg dosed through vaginal administration by LC-MS/MS method. In kind it is ADME, organism-based, Oryctolagus cuniculus. Also noted: dose 33 mg/kg. As to conditions: in vivo. In short, it runs like this: as §3
The nature of data set [10]: Spermicidal activity in liquefied human semen assessed as reduction in motile spermatozoa incubated at 37 degC for 30 mins. It counts as functional, Sperm. The settings on record: for minimal effective concentration: Homo sapiens, Sperm, Semen, 0.5 h, read-out: MEC. The procedure, abridged: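 Compounds dissolved in minimal DMSO, diluted with 0.85% saline to 1.0% test solution; liquefied human semen mixed 1:5 with test solution, vortexed 10 s; motile sperm scored by phase-contrast microscopy over 60 s in five fields. MEC = lowest concentration immobilizing 100% of sperm, still immotile after dilution with nutrient medium.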

The next data set has as its system Candida albicans. Kind of data set: Antifungal activity against Candida albicans incubated for 48 hrs by broth micro-dilution method. In kind it is functional. The procedure, abridged: as §2
The subject of another data set is HeLa. Put plainly: Cytotoxicity against human HeLa cells assessed as reduction in cell viability at 200 ug/ml incubated for 24 hrs by MTT assay. In kind it is cell-based. In short, it runs like this:
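HeLa cells seeded at 5 × 10^4 per well, exposed 24 h to compound dilutions in culture medium or vehicle control; MTT (5 mg/mL in pH 7.4 buffer) added, formazan dissolved in DMSO, absorbance read at 540 nm.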
On the technique in general: Tetrazolium assays rely on reduction of a dye to a coloured formazan, in cell work by metabolically active cells.

Data set [11] addresses Human immunodeficiency virus type 1 reverse transcriptase (Human immunodeficiency virus 1) (UniProt Q72547). Put plainly: Inhibition of HIV1 reverse transcriptase at 100 ug/ml incubated for 1 hr by ELISA method. In short, it runs like this: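 Non-radioactive colorimetric ELISA: template/primer with dNTPs plus HIV-1 RT in lysis buffer ± compound (100 µg/mL), 1 h at 37 °C; RT-free buffer as negative control, nevirapine as positive control. Product captured on streptavidin plate 1 h at 37 °C, detected with anti-DIG-POD and ABTS, OD 405 nm.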
In general terms: In an ELISA, binding on a coated surface is turned into a signal by an enzyme label.

For data set [12], the system named is Trichophyton mentagrophytes. Kind of data set: Antifungal activity against Trichophyton mentagrophytes incubated for 48 hrs by broth micro-dilution method. In kind it is functional. The procedure, abridged: as §2
Another data set deals with Sporothrix schenckii. Kind of data set: Antifungal activity against Sporothrix schenckii incubated for 48 hrs by broth micro-dilution method. In kind it is functional. The procedure, abridged: as §2
A further data set concerns Aspergillus fumigatus. Kind of data set: Antifungal activity against Aspergillus fumigatus incubated for 48 hrs by broth micro-dilution method. It counts as functional. The procedure, abridged: as §2
Data set [13] can be described thus: Terminal half life in New-Zealand rabbit at 33 mg/kg dosed through vaginal administration by LC-MS/MS method. It counts as ADME, organism-based, Oryctolagus cuniculus. As to conditions: in vivo, read-out: beta t1/2 (converted). In short, it runs like this:
as §3

Data set [14] concerns Oryctolagus cuniculus. Kind of data set: Apparent […] volume of distribution in New-Zealand rabbit at 33 mg/kg dosed through vaginal administration by LC-MS/MS method. In kind it is ADME, organism-based. As to conditions: in vivo. In short, it runs like this:
as §3

The structures appear in SMILES notation. In brackets after ≈: the same amount, converted by molar mass.

For orientation: MIC means the lowest concentration that inhibits growth of the organism. A high value points to weaker potency. By Tmax is commonly meant the time at which the peak concentration occurs. What is called AUC(0-inf) is total exposure, with the tail of the curve extrapolated. Low values mean less exposure, high ones more exposure. In general, Cmax refers to the highest concentration seen after dosing. In general, inhibition refers to the share of the control response that was lost under treatment. A high value points to strong suppression. Take `CCCCNC(=S)N1CCN(CCC(=O)c2ccccc2)CC1`: the MIC against Trichomonas vaginalis [1] is 188 µM (≈ 62.6 µg/mL); in the data set on Candida parapsilosis it was > 81.2 µM; with Trichomonas vaginalis [3], 46.7 µM (≈ 15.6 µg/mL); with Cryptococcus neoformans, 9.34 µM (≈ 3.11 µg/mL); with Candida albicans it was 74.8 µM (≈ 24.9 µg/mL); in data set [12], 9.34 µM (≈ 3.11 µg/mL). For the same molecule, the MIC in the data set on Sporothrix schenckii and against Aspergillus fumigatus was > 81.2 µM in each case. Also, the Tmax in data set [2] is 0.75 h. The molecule further registered an AUC(0-inf) in data set [4] of 14.7 ng·h/mL. The Stability in [5] is > 1 h. The Ratio in the data set with Trichomonas vaginalis [6] was 4. The Drug uptake result in the data set with Oryctolagus cuniculus [7] is reported as “Not Active”. The Activity entry (in data set [8]; in the data set with HeLa) was “Non-toxic” each time. In [9], this molecule yielded a Cmax of 4.43 ng/mL. The MEC in data set [10] was determined as 0.01%. The minimal effective concentration in data set [10] was determined as 300 µM. The same molecule had an inhibition in [11] of 72.3%. In addition, in data set [13], the half-life is 4.67 h.

Turning to `FC(F)(F)c1ccc(OC(CCN2CCN(C(=S)NCc3ccccc3)CC2)c2ccccc2)cc1` (stereo not given), the MIC against Trichomonas vaginalis [1] is 243 µM (≈ 125 µg/mL); against Candida parapsilosis, > 81.2 µM; with Trichomonas vaginalis [3], 60.9 µM (≈ 31.3 µg/mL); with Cryptococcus neoformans, 12.1 µM (≈ 6.21 µg/mL); against Candida albicans, > 81.2 µM; in [12], 6.07 µM (≈ 3.12 µg/mL). Besides, the MIC in the data set on Sporothrix schenckii and against Aspergillus fumigatus was > 81.2 µM throughout. The Ratio in the data set on Trichomonas vaginalis [6] was 2. In addition, the Activity result (in data set [8]; with HeLa) was “Non-toxic” throughout. Also, the MEC in data set [10] is >1%. In addition, the minimal effective concentration in data set [10] was > 19500 µM. In data set [11], the inhibition came out at 51%.

With `O=C(CCN1CCN(C(=S)NCCc2ccccc2)CC1)c1ccccc1`, the MIC in the data set with Trichomonas vaginalis [1] is 164 µM (≈ 62.6 µg/mL); with Candida parapsilosis, > 81.2 µM; against Trichomonas vaginalis [3], 40.8 µM (≈ 15.6 µg/mL); against Cryptococcus neoformans, > 81.2 µM; with Candida albicans it was > 81.2 µM; in data set [12], > 81.2 µM. For the same molecule, the MIC in the data set on Sporothrix schenckii and against Aspergillus fumigatus was > 81.2 µM throughout. Also, the Ratio in the data set with Trichomonas vaginalis [6] was 2. The Activity entry (in [8]; in the data set with HeLa) was “Non-toxic” each time. Further, in data set [10], the MEC was determined as 0.01%. Further, in data set [10], the minimal effective concentration worked out at 260 µM. In addition, the inhibition in data set [11] was 50.2%.

The term Vd/F denotes the volume of distribution divided by bioavailability. As for `CCCCCCCCCc1ccc(OCCOCCOCCOCCOCCOCCOCCOCCOCCO)cc1` [NONOXYNOL 9], the MIC in the data set on Trichomonas vaginalis [1] is 122 µM (≈ 75.1 µg/mL); against Candida parapsilosis it was > 81.2 µM; in the data set with Trichomonas vaginalis [3] it was 81.2 µM (≈ 50.1 µg/mL); against Cryptococcus neoformans, > 81.2 µM; against Candida albicans, > 81.2 µM; in [12], > 81.2 µM. The MIC with Sporothrix schenckii and against Aspergillus fumigatus was > 81.2 µM throughout. The Tmax in data set [2] came out at 1 h. Besides, the Vd/F with Oryctolagus cuniculus [14] turned out to be 7931.32 L/kg. In data set [4], this molecule came in with an AUC(0-inf) of 12.9 ng·h/mL. Moreover, the Stability in [5] was > 1 h. The Drug uptake result with Oryctolagus cuniculus [7] is “Not Active”. The molecule further displayed a Cmax in [9] of 3.66 ng/mL. In [10], the MEC is recorded as 0.05%. Moreover, the minimal effective concentration in data set [10] came to 810 µM. For the same molecule, in data set [13], the half-life is 1.59 h.

These data come from ChEMBL document CHEMBL3612038, “N-Alkyl/aryl-4-(3-substituted-3-phenylpropyl)piperazine-1-carbothioamide as dual-action vaginal microbicides with reverse transcriptase inhibition” (Eur J Med Chem, 2015).
